KCNK9 inh: inhibitors of human KCNK9 two-pore domain potassium channel; B-score at 10 µM; Q9NPC2; actives 1.2% (n = 310,000); AID 488922; HEK293 KCNK9, FluxOR thallium flux fluorescence; stronger effect = lower value;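 active = ratio B-score over 3 SD below the library mean, with starting fluorescence within 5 SD of its mean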;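 also: negative B-score means less thallium flux so channel inhibition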
KCNQ1 act: potentiates or activates the human KCNQ1 potassium channel | AID 2648 | CHO-K1 KCNQ1, thallium flux FluxOR fluorescence; stronger effect = higher value | actives 0.35% (n = 310,000) | B-score at 10 µM | P51787;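 active = fluorescence ratio B-score, a plate-corrected score, at least three library SD, with initial intensity B-score within 5 SD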
Target sequence (P51787 whole entry, looked up): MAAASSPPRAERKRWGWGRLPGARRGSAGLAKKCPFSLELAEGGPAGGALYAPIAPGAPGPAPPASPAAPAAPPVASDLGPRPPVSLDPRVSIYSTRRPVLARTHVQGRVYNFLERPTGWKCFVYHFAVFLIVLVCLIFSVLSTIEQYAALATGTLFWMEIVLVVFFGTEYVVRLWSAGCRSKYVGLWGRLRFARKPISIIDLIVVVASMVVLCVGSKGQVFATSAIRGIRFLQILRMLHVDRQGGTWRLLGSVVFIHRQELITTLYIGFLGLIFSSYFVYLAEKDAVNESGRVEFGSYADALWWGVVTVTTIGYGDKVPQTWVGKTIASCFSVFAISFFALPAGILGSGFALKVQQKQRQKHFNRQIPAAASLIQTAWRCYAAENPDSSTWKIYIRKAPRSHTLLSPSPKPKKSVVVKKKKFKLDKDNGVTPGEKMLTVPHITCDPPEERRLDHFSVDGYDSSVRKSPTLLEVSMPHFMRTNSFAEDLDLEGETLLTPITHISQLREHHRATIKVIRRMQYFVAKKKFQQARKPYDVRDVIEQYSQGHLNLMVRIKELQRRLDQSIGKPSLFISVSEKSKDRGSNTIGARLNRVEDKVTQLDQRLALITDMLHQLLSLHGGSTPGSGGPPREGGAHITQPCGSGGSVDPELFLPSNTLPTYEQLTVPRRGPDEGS
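assay system = KCNQ1-transfected CHO-K1 cells | medium = assay buffer with matched DMSO | probe or stimulus = depolarizing K+/Tl+ stimulus, K2SO4 and Tl2SO4 each 12.5 mM in 5x stock | dosing = single dose | incubation = dye 90 min, compound 20 min, room temperature | detection = kinetic FluxOR fluorescence, 10 s baseline plus 110 s post-stimulus | evaluation = ratio B score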
hERG protect: hERG (human) protection from proarrhythmic block. Q12809. CHO-hERG, FluxOR thallium flux, dofetilide IC70 present. activation (rescue from dofetilide block), less the hit threshold, % at 10 µM. actives 0.51% (n = 310,000);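 active = activation above the mean of controls blocked by dofetilide plus 5 SD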;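 also: thallium influx through hERG after potassium depolarization seen as dye fluorescence rise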
KCNQ1 block: blocks the human KCNQ1 potassium channel. actives 1.3% (n = 310,000). CHO-K1 KCNQ1, FluxOR thallium flux fluorescence; stronger effect = higher value. AID 2642. B-score at 10 µM;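 active = compounds whose thallium flux B-score, printed positive for inhibition, exceeds three library SD while starting fluorescence stays within three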;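 also: channel opened by potassium depolarization with thallium stimulus after 20 min compound exposure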
KCNK3 inh: human KCNK3 channel inhibition, primary screen. CHO-KCNK3 thallium flux, FluxOR fluorescence; stronger effect = lower value. B-score at 10 µM. actives 0.84% (n = 340,000). O14649;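 active = B-score under library mean minus 4 SD, starting fluorescence ratio at most library mean plus 5 SD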;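 also: more negative B-score means stronger inhibition of thallium flux through KCNK3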
KCNK3 confirm: human KCNK3 channel inhibition, confirmation assay. shares compounds with KCNK3 inh. CHO-KCNK3 thallium flux, FluxOR fluorescence; 0% buffer, 100% carvedilol maximal block. ratio percent of control, % at 10 µM. actives 99% (n = 2,400);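 active = ratio percent of control, averaged over triplicates, above buffer control mean plus 5 SD, cut at about 64% in these data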;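 also: ratio is the fluorescence rise from min to max over baseline after thallium stimulus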
KCNK3 uninduced: counter-screen for KCNK3 inhibitors: effect in non-induced cells; shares compounds with KCNK3 inh; non-induced KCNK3 parental cells, FluxOR thallium flux; stronger effect = lower value; thallium flux ratio (lower = more inhibition) at 10 µM; actives 40% (n = 2,400);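 active = thallium flux ratio, averaged over three wells, more than 5 SD below the buffer control mean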;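 also: host cells are CHO cells without KCNK3 induction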
Each line names hits and unclear results; the compound was inactive in the other large screens (follow-up assays come after a bar, where shown). Only some compounds are listed: those with a hit (about 3.1% of all), similar ones and a draw of the others.

N#Cc1c(NC(=O)c2ccc(Br)o2)n(-c2ccccc2)c2nc3ccccc3nc12	none
O=C(O)c1ccc(Cl)c(S(=O)(=O)Nc2ccccc2C(=O)Nc2ccc(Cl)cc2)c1	none
O=C1C(Cl)=C(NCCc2ccccc2)C(=O)c2ccccc21	KCNK3 inh -14 (no result: KCNK9 inh, KCNQ1 act, hERG protect, KCNQ1 block) | KCNK3 confirm 161 | KCNK3 uninduced 0.065
O=C(Nc1ccc2c(c1)Cc1ccccc1-2)c1ccc(Br)o1	KCNK3 inh -10 | KCNK3 confirm 86 | KCNK3 uninduced inactive
CCn1c2ccccc2c2cc(NC(=O)c3ccco3)ccc21	KCNK3 inh -9.5 | KCNK3 confirm 114 | KCNK3 uninduced inactive
COc1ccccc1/C=N/NC(=O)c1cccc(NC(=O)c2ccccc2Cl)c1	KCNK9 inh -7.1, KCNK3 inh -9.5 | KCNK3 confirm 100 | KCNK3 uninduced inactive
CCOc1cccc(C(=O)Nc2cccc(NC(=O)c3ccco3)c2)c1	KCNK9 inh -6.83, KCNK3 inh -11.9 | KCNK3 confirm 76.0 | KCNK3 uninduced inactive
CCN(c1cccc(C)c1)S(=O)(=O)c1csc(C(N)=O)c1	none
C/C(=N\NC(=O)c1cccc(S(=O)(=O)N2CCOCC2)c1)c1ccc(C#N)cc1	none
COc1cccc(C(=O)NCCSCc2ccccc2Cl)c1	KCNK3 inh -9.8 | KCNK3 confirm 99 | KCNK3 uninduced inactive
CCOC(=O)CC1C(=O)NCCN1S(=O)(=O)c1ccc(NC(C)=O)cc1 (stereo unspecified)	none
CCC(C)n1c(=O)c(C(=O)Nc2ccccc2S(N)(=O)=O)c(O)c2ccccc21 (stereo unspecified)	none
CCN(CC)S(=O)(=O)c1ccc(NC(=O)c2cccs2)cc1	KCNK3 inh -10 | KCNK3 confirm 83 | KCNK3 uninduced inactive
CCn1c2c(c(=N)c3c1CCC3)CCCC2	none
C[C@H](CO)N1C[C@H](C)[C@@H](CN(C)S(=O)(=O)c2ccccc2)Oc2c(NC(=O)CCC(F)(F)F)cccc2C1=O	KCNK3 inh -12 (no result: KCNK9 inh, KCNQ1 act, hERG protect, KCNQ1 block) | KCNK3 confirm 110 | KCNK3 uninduced inactive
C[C@H](NC(=O)c1ccco1)C(=O)NNC(=O)COc1cccc(C(F)(F)F)c1	none (no result: KCNK9 inh, KCNQ1 act, hERG protect, KCNQ1 block)
O=C(C1CC(=O)N(c2ccc(Cl)cc2)C1)N1CCOCC1 (stereo unspecified)	none
Cc1ccc(C)c(N2CCN(S(=O)(=O)c3ccc4c(c3)NC(=O)CS4)CC2)c1	KCNK3 inh -9.4 | KCNK3 confirm 85 | KCNK3 uninduced inactive
C=C(C)COc1ccc(-c2ncncc2-c2ccc(Cl)cc2)c(O)c1	none
Cc1nc2ccc(NC(=O)c3ccc(Cl)c([N+](=O)[O-])c3)cc2s1	none
O=C(NC12CC3CC(CC(C3)C1)C2)N1CCN(c2nc(-c3ccccc3)cs2)CC1	KCNK9 inh -6.7 | KCNK3 confirm 104 | KCNK3 uninduced inactive
CCn1c2c(c3cc(Br)ccc31)CCC/C2=N\O	none
COc1ccc(Br)cc1/C=N/NC(=O)c1nc(-c2ccccc2)n2c1CCCCC2	KCNQ1 block 6, KCNK3 inh -12 | KCNK3 confirm 113 | KCNK3 uninduced 0.14
O=C(Nc1cccc(NC(=O)c2ccccc2Cl)c1)c1ccc(F)cc1	KCNK3 inh -9.3 | KCNK3 confirm 95 | KCNK3 uninduced inactive
CSc1ccc(CN(C)C(=O)COc2ccc(C(=O)c3ccccc3)cc2)cc1	KCNK3 inh -9.4 | KCNK3 confirm 101 | KCNK3 uninduced inactive
CCC(C(=O)Nc1ccccc1F)n1nc(C)c2c(C)n(-c3ccccc3)nc2c1=O (stereo unspecified)	KCNK3 inh -11.6 | KCNK3 confirm 89.0 | KCNK3 uninduced inactive
CN(CC(=O)Nc1cccc(S(=O)(=O)N2CCCC2)c1)CC(=O)Nc1ccc(Cl)c(C(F)(F)F)c1	KCNK3 inh -11.2 | KCNK3 confirm 128.0 | KCNK3 uninduced 0.14
Cc1ccccc1OCCCn1c(=O)sc2ccccc21	KCNK3 inh -9.6 | KCNK3 confirm 94 | KCNK3 uninduced inactive

Bioassay records: PubChem BioAssay, Johns Hopkins Ion Channel Center
